Assay outcomes deposited in PubChem BioAssay by several laboratories.
A selection: hits, their analogues and other compounds. The true share with any hit is near 3.9%.
Rad51 HR inh – Rad51 (human) homologous recombination inhibition; Q06609; hRad51 DNA strand exchange, fluorescence dequenching; inhibition, % at 10 µM; 0.085% of 200,000 active;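 active = inhibition above 40% at the single screening dose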;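 note: 0% = DMSO control wells and 100% = blanks with heterologous ssDNA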
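Test system: preformed human Rad51 ssDNA filaments; also added: Donor/quencher-labelled 47-bp dsDNA substrate; doses: 10 µM final, single point; times: 37 °C 15-min filament assembly, 30-min compound preincubation, 15-min exchange; detection: FRET fluorescence dequenching, excitation 485 nm, emission 520 nm; read-out basis: Fluorescence-based percent inhibition, control- and blank-normalised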
FLuc inhib CS – inhibits firefly luciferase, flagging false hits in luciferase inhibition screens. P08659. ATPLite firefly luciferase biochemical luminescence, 10 min. 1.5% of 200,000 active. AID 1006. inhibition, % at 10 µM;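 active = inhibition above about 50% when tested at 10 µM, limit read from the data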
Target sequence (P08659 whole entry, looked up): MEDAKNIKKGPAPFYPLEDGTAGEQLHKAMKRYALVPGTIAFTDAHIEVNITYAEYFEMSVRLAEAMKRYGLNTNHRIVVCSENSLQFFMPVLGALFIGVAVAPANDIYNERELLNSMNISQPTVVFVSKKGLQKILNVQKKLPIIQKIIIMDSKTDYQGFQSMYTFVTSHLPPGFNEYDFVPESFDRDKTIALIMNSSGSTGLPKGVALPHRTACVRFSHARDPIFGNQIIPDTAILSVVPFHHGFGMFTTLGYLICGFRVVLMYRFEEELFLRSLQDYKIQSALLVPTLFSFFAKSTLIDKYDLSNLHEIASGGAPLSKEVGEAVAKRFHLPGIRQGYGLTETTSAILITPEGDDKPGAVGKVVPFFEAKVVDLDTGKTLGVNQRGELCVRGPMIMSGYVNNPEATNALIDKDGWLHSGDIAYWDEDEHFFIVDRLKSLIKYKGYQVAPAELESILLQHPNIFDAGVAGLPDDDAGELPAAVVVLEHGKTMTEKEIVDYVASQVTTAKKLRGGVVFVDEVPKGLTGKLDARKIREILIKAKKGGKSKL
FLuc stim CS – affects firefly luciferase, flagging false hits in luciferase stimulation screens | P08659 | ATPlite luciferase biochemical, luminescence, 10 min; 0 = ATP-free wells, 1 = DMSO control | activation factor at 10 µM | 200,000 tested, under 10 active | AID 1027;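 active = luciferase activation factor, scaled between plate controls, of at least 2 with compound at 10 µM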
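Assay system: Luciferase/luciferin reagent mix; Medium: PBS as buffer for the ATP substrate; Dosing: test compounds dosed from 2 mM stocks in 100% DMSO; Times: 10 min, room temperature; Signal: luminescence from luciferase reaction; Read-out: luciferase activation; Controls: No-ATP low control, compound-free enzyme-plus-ATP high control.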
APP 5'UTR act – APP 5'UTR luciferase reporter activation. SH-SY5Y APP 5'UTR luciferase reporter, luminescence; zero percent = DMSO vehicle wells. activation, % at 2 µM. 1% of 190,000 active. AID 1276;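 active = activation above a set limit, based on mean plus 3 SD of controls, cut at about 140% in these data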
NF-kB expr up – NF-kB expression increase, human neuronal cells. NF-kB reporter expression; active compounds read high. fold change at 12.5 µM. 1.6% of 190,000 active; in the data active = fold change above about 3.3
STAT1 activator – activators of IFN-gamma induced STAT1 signaling; NIH 3T3 STAT1-luciferase reporter, luminescence; 100% = IFN-gamma alone, no compound; activation (% of control), % at 5.5 µM; 2.6% of 200,000 active;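 active = activation above the screen-wide mean activation plus 3 SD, cut at about 130% in these data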;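 note: raw ratio to IFN-gamma control signal so 100% means no change and 0% no light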
* hit, by the source's call; nt = not tested or not shown.

SMILES	Rad51 HR inh	FLuc inhib CS	FLuc stim CS	APP 5'UTR act	NF-kB expr up	STAT1 activator
CN(C)c1ccc(NC(=O)c2cnsn2)cc1	-2	72*	0.3	86	1.1	81
CCc1ccc(NC(=O)Nc2cccc(OC)c2)cc1	-1	52*	0.5	161*	2.5	146*
Cc1ccc(-c2nnn(C/C(N)=N/O)n2)cc1	-2	3	1	3	1	104
COC(=O)c1cccc(NC(=O)Cc2nc(-c3ccccc3)sc2-c2ccc(C)cc2)c1	6	-6	1.1	3	1.2	96
Cc1nc2ccc(NC(=O)c3ccc(Br)o3)cc2s1	18	30	0.7	100	3.4*	145*
Cc1ccc(NC(=O)c2ccc3ccccc3n2)nc1	0	73*	0.3	155*	6.2*	147*
COc1ccc(C(=O)/C=C/c2ccccc2OC)c(OC(=O)c2ccc([N+](=O)[O-])cc2)c1	-5	nt	nt	17	nt	89
Cc1ccc(C(=O)NC2CCS(=O)(=O)C2)cc1S(=O)(=O)N1CCCCCC1 (stereo not drawn)	4	-5	1	-19	1.4	95
COc1cc2c(C)nc3c(cnn3-c3ccccc3)c2cc1OC	nt	-4	1	79	nt	144*
COc1ccc(-n2nc(N)c(C(N)=O)n2)cc1	-5	19	0.8	18	1.7	116
CCCCOc1ccc(-c2nnn(CC(=O)NCc3ccco3)n2)cc1	5	5	1	7	1.9	118
CCNC(=S)NNC(=O)c1cc(-c2cccc(C)c2)nc2ccccc12	1	89*	0.1	22	1.6	88
COc1ccc2cc(-c3cc(C(=O)OCC(=O)Nc4c(C)n(C)n(-c5ccccc5)c4=O)c4ccccc4n3)ccc2c1	8	94*	0.1	81	3.4*	112
O=C1CCN(C(=O)/C=C/c2ccccc2)c2ccccc21	13	16	0.8	15	1.9	129*
COC(=O)C1CCN(c2ccc(Cl)nn2)CC1	-5	-5	1	4	1	106
COc1ccc(NC(=O)c2cccc(S(=O)(=O)N3CCc4ccccc43)c2)cn1	-17	6	0.9	0	0.76	92
CCCc1ccc(OCc2ccc(C(=O)OC)o2)c(OC)c1	-218	5	0.9	71	2.8	132*
O=[N+]([O-])c1ccc(NCc2ccc(Cl)cc2)nc1	13	nt	nt	nt	nt	nt
CCOc1ccc(NC(=S)N2CCCN(Cc3cc(C)ccc3C)C2)cc1	22	-2	1	-9	1	105
COc1ccc(CCNC(=O)C(NS(=O)(=O)c2ccc3c(c2)CCN3C(C)=O)C(C)C)cc1OC (stereo not drawn)	nt	-9	1.1	-12	nt	98
O=C(O)c1nnn(-c2cccc(C(F)(F)F)c2)c1-c1ccccc1	-5	nt	nt	nt	nt	nt
O=c1[nH]c2ccccc2cc1-c1nnn(-c2ccc(F)cc2)n1	-4	65*	0.4	91	1.9	125
Cc1nn(-c2ccc(Cl)cc2)c(NC(=O)C(C)C)c(-c2ccccc2)c1=O	-14	nt	nt	nt	nt	nt
COc1ccc2occ(C(=O)c3ccccc3)c2c1	11	29	0.7	36	0.92	135*
COc1cccc2c1C(=O)c1c(O)c3c(c(O)c1C2=O)C[C@@](O)(C(=O)CO)C[C@@H]3O[C@H]1C[C@H](N)[C@H](O)[C@H](C)O1	66*	13	0.9	-95	3.8*	265*
SMILES	Rad51 HR inh	FLuc inhib CS	FLuc stim CS	APP 5'UTR act	NF-kB expr up	STAT1 activator
O=C1Cc2cc(CCN3CCN(c4nsc5ccccc45)CC3)c(Cl)cc2N1	nt	-1	1	nt	nt	nt
C/C(=N/OC(=O)c1c(F)cccc1F)c1nccs1	-2	81*	0.2	0	0.98	96
O=C(NC1=NCCS1)c1cccc(OC(F)F)c1	11	30	0.7	150*	4.1*	140*
COc1ccc(/C=C2\SC(=O)N(CCNC(=O)C3CCN(S(=O)(=O)c4cccs4)CC3)C2=O)cc1	-3	9	0.9	91	1.3	138*
COc1ccc(N2C(N)=NC(N)=NC2(C)C)cc1	nt	-1	1	-8	3.9*	103
CC(=O)c1sc(-c2ccc(Cl)cc2)nc1C	33	-4	1	36	1.4	133*
O=C1c2ccccc2NC(c2ccc([N+](=O)[O-])cc2)N1O (stereo not drawn)	-3	-5	1	-8	0.45	98
Cc1ccc2nc(NC(=O)c3cccs3)sc2c1	-5	73*	0.3	163*	11*	129*
O=C(O)c1ccc(-c2ccccc2)[nH]c1=O	8	nt	nt	nt	nt	nt
C=CCNC(=S)N/N=C(\C)c1ccccn1	-7	-1	1	-93	0.17	136*
O=C(Cc1cc(=O)[nH]c(=O)[nH]1)NCc1ccccc1	nt	-12	1.1	-1	1	89
CC(NCC(=O)Nc1cc(S(=O)(=O)N2CCCCCC2)ccc1Cl)c1ccccc1 (stereo not drawn)	-5	-4	1	1	0.9	95
O=C(COC(=O)c1ncc(Cl)c(Cl)c1Cl)c1ccc(Cl)s1	3	22	0.8	7	1	94
CCOc1cc(Cl)c(NC(=O)c2ccco2)cc1OCC	nt	-4	1	-18	1.3	103
Cc1cnc(NC(=O)CSc2ccccc2)s1	-2	-1	1	24	1.8	111
O=C(Nc1ccccc1)c1ccc(=O)n(Cc2ccc(F)c(F)c2)c1	-7	-4	1	-1	0.78	94
COc1cccc(NC(=O)Nc2cc(C)ccc2F)c1	8	4	1	42	1.5	118
C=CCC1(C#N)C(SC)=NC2=C(C(=O)CC(C)(C)C2)C1c1ccc(Br)cc1 (stereo not drawn)	5	-4	1	-7	0.56	95
Cc1cc2cc(C=C(C#N)C#N)c(Cl)nc2cc1C	nt	14	0.9	-1	1.2	123
CC(=O)Nc1ccc(SCC(=O)c2cc(C)n(Cc3cccs3)c2C)cc1	nt	1	1	112	0.32	57
CCCCCC(=O)Nc1nc2ccccc2[nH]1	0	16	0.8	68	2.7	129*
COC(=O)c1ccc(-n2c(C)cc(C(=O)CSc3cccc[n+]3[O-])c2C)cc1	73*	-1	1	13	0.98	102
Cn1cccc1/C=N/NC(=O)c1sc2ccccc2c1Cl	nt	21	0.8	13	1.4	131*
CC(NC(=O)CN1CCc2ccccc21)c1ccccc1 (stereo not drawn)	-17	-7	1.1	14	1.3	92
